Legend:
[1] = tested on: K562; experiment: Cytotoxicity against human K562 cells after 48 hrs by MTT assay; assay type: functional, cell-based; settings: K562, 48 h
Method in brief: (§1)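 Cells seeded at 5 × 10⁴ cells/mL and allowed to settle 2 h (K562) or overnight (HepG2, HT-29). Compound in DMSO added, then 48 h further culture. Viability read by MTT with a microplate reader, normalized to DMSO-treated controls set as 100%. IC₅₀ obtained by nonlinear regression; each compound measured three times.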

[2] = tested on: HepG2; experiment: Cytotoxicity against human HepG2 cells after 48 hrs by MTT assay; assay type: functional, cell-based; settings: HepG2, 48 h; method in brief: as §1
[3] = tested on: HT-29; experiment: Cytotoxicity against human HT-29 cells after 48 hrs by MTT assay; assay type: functional, cell-based; settings: HT-29, 48 h; method in brief: as §1
[4] = tested on: K562; experiment: Induction of apoptosis in human K562 cells at 30 nM after 12 hrs using annexin V-FITC and propidium iodide staining by flow cytometric analysis relative to control; assay type: functional
Method in brief: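 K562 cells cultured without or with 30 nM compound for 12 h. 1 × 10⁶ cells resuspended in binding buffer containing annexin V-FITC and propidium iodide and incubated 15 min. Further binding buffer added, then cells analysed by flow cytometry for phosphatidylserine exposure.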

Structure (SMILES)	IC50 [1]	IC50 [2]	IC50 [3]	Activity [4]
O=C1Nc2ccc(Br)cc2C1=O	> 10000 nM	> 10000 nM	> 10000 nM	
Cc1ccc2c(c1)C(=O)C(=O)N2	> 10000 nM	> 10000 nM	> 10000 nM	
CCCCc1ccc2c(c1)C(=O)C(=O)N2	> 10000 nM	> 10000 nM	> 10000 nM	
COC(=O)/C=C/c1ccc2c(c1)C(=O)C(=O)N2	220 nM	370 nM	270 nM	
COC(=O)/C=C/c1ccc2c(c1)C(=O)C(=O)N2C	340 nM	530 nM	300 nM	
CCN1C(=O)C(=O)c2cc(/C=C/C(=O)OC)ccc21	170 nM	400 nM	210 nM	
COC(=O)/C=C/c1ccc2c(c1)C(=O)C(=O)N2Cc1ccccc1	40 nM	40 nM	70 nM	
COC(=O)/C=C/c1ccc2c(c1)C(=O)C(=O)N2Cc1ccc(F)cc1	30 nM	40 nM	60 nM	
COC(=O)/C=C/c1ccc2c(c1)C(=O)C(=O)N2Cc1ccc(C#N)cc1	30 nM	50 nM	50 nM	
COC(=O)/C=C/c1ccc2c(c1)C(=O)C(=O)N2Cc1ccc(C(F)(F)F)cc1	40 nM	70 nM	40 nM	
COC(=O)/C=C/c1ccc2c(c1)C(=O)C(=O)N2Cc1ccc(C)cc1	40 nM	40 nM	30 nM	
COC(=O)/C=C/c1ccc2c(c1)C(=O)C(=O)N2Cc1ccc(OC)cc1	3 nM	30 nM	30 nM	37.2%
COC(=O)/C=C/c1ccc2c(c1)C(=O)C(=O)N2Cc1ccc(Cl)cc1	30 nM	40 nM	60 nM	
COC(=O)/C=C/c1ccc2c(c1)C(=O)C(=O)N2Cc1ccc(Cl)c(Cl)c1	60 nM	160 nM	210 nM	
COC(=O)/C=C/c1ccc2c(c1)C(=O)C(=O)N2Cc1ccc(Br)cc1	6 nM	40 nM	30 nM	32.2%
COC(=O)/C=C/c1ccc2c(c1)C(=O)C(=O)N2Cc1cccc(Br)c1	30 nM	170 nM	240 nM	
COC(=O)/C=C/c1ccc2c(c1)C(=O)C(=O)N2Cc1ccccc1Br	70 nM	260 nM	240 nM	
COC(=O)/C=C/c1ccc2c(c1)C(=O)C(=O)N2Cc1ccc2ccccc2c1	40 nM	90 nM	100 nM	
COC(=O)/C=C/c1ccc2c(c1)C(=O)C(=O)N2CCOc1ccccc1	60 nM	210 nM	200 nM	
COC(=O)/C=C/c1ccc2c(c1)C(=O)C(=O)N2Cc1cc(C)cc(C)c1	40 nM	150 nM	70 nM	
COC(=O)/C=C/c1cccc2c1C(=O)C(=O)N2Cc1ccc(OC)cc1	350 nM	5490 nM	3120 nM	
COC(=O)/C=C/c1ccc2c(c1)N(Cc1ccc(OC)cc1)C(=O)C2=O	4860 nM	> 10000 nM	> 10000 nM	
COC(=O)/C=C/c1cccc2c1N(Cc1ccc(OC)cc1)C(=O)C2=O	4130 nM	> 10000 nM	> 10000 nM	
CCOC(=O)/C=C/c1ccc2c(c1)C(=O)C(=O)N2Cc1ccc(OC)cc1	10 nM	90 nM	60 nM	
CCOC(=O)/C=C/c1ccc2c(c1)C(=O)C(=O)N2Cc1ccc(Br)cc1	30 nM	290 nM	50 nM	
CCCCOC(=O)/C=C/c1ccc2c(c1)C(=O)C(=O)N2Cc1ccc(OC)cc1	40 nM	630 nM	420 nM	

Structure (SMILES)	IC50 [1]	IC50 [2]	IC50 [3]	Activity [4]
CCCCOC(=O)/C=C/c1ccc2c(c1)C(=O)C(=O)N2Cc1ccc(Br)cc1	150 nM	650 nM	600 nM	
COc1ccc(CN2C(=O)C(=O)c3cc(/C=C/C(=O)OC(C)(C)C)ccc32)cc1	50 nM	620 nM	480 nM	
CC(C)(C)OC(=O)/C=C/c1ccc2c(c1)C(=O)C(=O)N2Cc1ccc(Br)cc1	290 nM	2050 nM	730 nM	
COc1ccc(CN2C(=O)C(=O)c3cc(/C=C/C(=O)OCCO)ccc32)cc1	40 nM	860 nM	550 nM	
O=C(/C=C/c1ccc2c(c1)C(=O)C(=O)N2Cc1ccc(Br)cc1)OCCO	50 nM	3660 nM	680 nM	
COc1ccc(CN2C(=O)C(=O)c3cc(/C=C/C(=O)O)ccc32)cc1	> 10000 nM	> 10000 nM	> 10000 nM	
COc1ccc(CN2C(=O)C(=O)c3cc(/C=C/C(N)=O)ccc32)cc1	200 nM	890 nM	560 nM	
NC(=O)/C=C/c1ccc2c(c1)C(=O)C(=O)N2Cc1ccc(Br)cc1	300 nM	> 10000 nM	550 nM	
COc1ccc(CN2C(=O)C(=O)c3cc(/C=C/C(=O)N4CCOCC4)ccc32)cc1	720 nM	7380 nM	4240 nM	
O=C1C(=O)N(Cc2ccc(Br)cc2)c2ccc(/C=C/C(=O)N3CCOCC3)cc21	1380 nM	7790 nM	4590 nM	
COc1ccc(CN2C(=O)C(=O)c3cc(/C=C/C(=O)N4CCCC4)ccc32)cc1	460 nM	7810 nM	5230 nM	
O=C1C(=O)N(Cc2ccc(Br)cc2)c2ccc(/C=C/C(=O)N3CCCC3)cc21	1710 nM	6300 nM	4420 nM	
COC(=O)/C=C/c1ccc2c(c1)C(O)C(=O)N2Cc1ccc(OC)cc1 (stereo not given)	30 nM	380 nM	320 nM	
COC(=O)/C=C/c1ccc2c(c1)C(O)C(=O)N2Cc1ccc(Br)cc1 (stereo not given)	260 nM	670 nM	660 nM	
COC(=O)/C=C/c1ccc2c(c1)/C(=N/O)C(=O)N2Cc1ccc(OC)cc1	2110 nM	3560 nM	4940 nM	
COC(=O)/C=C/c1ccc2c(c1)/C(=N/O)C(=O)N2Cc1ccc(Br)cc1	2920 nM	9960 nM	3640 nM	
COC(=O)/C=C/c1ccc2c(c1)CC(=O)N2Cc1ccc(OC)cc1	990 nM	9170 nM	3720 nM	
COC(=O)/C=C/c1ccc2c(c1)CC(=O)N2Cc1ccc(Br)cc1	3160 nM	> 10000 nM	> 10000 nM	
COC(=O)/C=C/c1ccc2c(c1)C1(OCCO1)C(=O)N2Cc1ccc(OC)cc1	4890 nM	> 10000 nM	> 10000 nM	
COC(=O)/C=C/c1ccc2c(c1)C1(OCCO1)C(=O)N2Cc1ccc(Br)cc1	2630 nM	7470 nM	5110 nM	
O=C1Nc2ccc(Cl)cc2C1=O	> 10000 nM	> 10000 nM	> 10000 nM	
O=C1Nc2ccc(F)cc2C1=O [5-FLUOROISATIN]	> 10000 nM	> 10000 nM	> 10000 nM	
COc1ccc2c(c1)C(=O)C(=O)N2 [5-METHOXYISATIN]	> 10000 nM	> 10000 nM	> 10000 nM	
CC[C@@]1(O)C(=O)OCc2c1cc1n(c2=O)Cc2cc3ccccc3nc2-1 [CAMPTOTHECIN]	40 nM	50 nM	60 nM	
O=C1Nc2ccccc2C1=O [ISATIN]	> 10000 nM	> 10000 nM	> 10000 nM	
